Results taken from paper PMC9049079 (RSC Advances, 2020).

Columns and labels:
[1] = biological target: T1, α-Glucosidase from Saccharomyces cerevisiae (Saccharomyces cerevisiae, UniProt P53341); test: α-Glucosidase inhibition assay; type: biochemical
[2] = biological target: T1, α-Glucosidase from Saccharomyces cerevisiae; test: Inhibitory kinetic analysis; type: biochemical
Procedure, shortened: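 Enzyme in 100 mM phosphate buffer pH 6.8 at 37 °C with varied pNPG and test compound at 0, 2, 4, 6, 10 μM. Reversibility was tested as rate vs enzyme at 1.35–5.40 × 10−2 μM final. Lineweaver–Burk plots used enzyme at 6.96 × 10−2 μM. Ki came from nonlinear regression to competitive, non-competitive and mixed models. Mean ± SD, n = 3.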

[3] = biological target: T1, α-Glucosidase from Saccharomyces cerevisiae; test: Fluorescence quenching of α-glucosidase; type: binding; details: for Kq (quenching rate constant): Kq = KSV/τ0, τ0 = 10^−8 s; for Kd: K a (binding constant); for ΔG°: ΔG = ΔH − TΔS
Procedure, shortened: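 Intrinsic fluorescence quenching: enzyme at 6.96 × 10−2 μM, titrated with test compound (0–1.10 μM final), 5 min equilibration, at 298, 304 and 310 K. Excitation 280 nm, emission 290–500 nm, slits 2.5 nm. Buffer (pH 6.8) and compound blanks were subtracted, with inner-filter correction from absorbance. KSV from linear F0/F vs [Q]. Ka and n from double-log plot. ΔH/ΔS from van't Hoff; ΔG = ΔH − TΔS.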

[4] = van't Hoff plot, 298, 304 and 310 K

T1 sequence (P53341 whole entry): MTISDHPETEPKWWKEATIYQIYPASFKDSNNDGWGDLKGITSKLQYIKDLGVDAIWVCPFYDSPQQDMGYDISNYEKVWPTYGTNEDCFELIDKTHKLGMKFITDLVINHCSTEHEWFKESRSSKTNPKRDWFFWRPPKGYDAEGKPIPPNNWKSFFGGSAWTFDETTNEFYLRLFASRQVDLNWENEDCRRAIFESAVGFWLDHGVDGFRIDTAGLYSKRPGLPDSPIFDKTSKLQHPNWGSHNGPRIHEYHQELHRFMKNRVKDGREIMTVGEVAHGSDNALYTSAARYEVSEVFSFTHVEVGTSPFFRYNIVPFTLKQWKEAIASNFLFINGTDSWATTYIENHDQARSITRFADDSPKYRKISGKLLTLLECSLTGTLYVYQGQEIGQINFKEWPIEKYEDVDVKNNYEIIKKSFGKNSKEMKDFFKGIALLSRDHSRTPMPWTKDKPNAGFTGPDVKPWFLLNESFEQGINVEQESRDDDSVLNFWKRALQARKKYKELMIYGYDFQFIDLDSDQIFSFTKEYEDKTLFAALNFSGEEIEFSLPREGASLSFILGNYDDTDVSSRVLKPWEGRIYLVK

IC50 [1]: 4.39 ± 0.74 µM
Ki [2]: 5.38 ± 0.24 µM
type of inhibition (mechanism) ([2]; Lineweaver–Burk plots, piceatannol 0-10 μM): non-competitive
reversibility of inhibition ([2]; plots of υ versus [α-glucosidase], piceatannol 0-10 μM): reversible
Kq (quenching rate constant) ([3]; 298 K): 5.02e+13 M⁻¹ s⁻¹
Kq (quenching rate constant) ([3]; 304 K): 7.01e+13 M⁻¹ s⁻¹
Kq (quenching rate constant) ([3]; 310 K): 1.604e+14 M⁻¹ s⁻¹
Kd ([3]; T 298 K): 2.03 µM
Kd ([3]; T 304 K): 1.38 µM
Kd ([3]; T 310 K): 0.739 µM
K SV (Stern–Volmer quenching constant) ([3]; T 298 K): 5.02 ± 0.039 ×10^5 L mol^−1
n (number of binding sites per α-glucosidase molecule) ([3]; T 298 K): 1.17 ± 0.057
ΔG° ([3]; T 298 K): -7.741 ± 2.3 kcal/mol
K SV (Stern–Volmer quenching constant) ([3]; T 304 K): 7.01 ± 0.032 ×10^5 L mol^−1
n (number of binding sites per α-glucosidase molecule) ([3]; T 304 K): 1.16 ± 0.045
ΔG° ([3]; T 304 K): -8.207 ± 2.3 kcal/mol
K SV (Stern–Volmer quenching constant) ([3]; T 310 K): 16.04 ± 0.049 ×10^5 L mol^−1
n (number of binding sites per α-glucosidase molecule) ([3]; T 310 K): 1.32 ± 0.017
ΔG° ([3]; T 310 K): -8.676 ± 2.3 kcal/mol
ΔH° [3, 4]: 15.43 ± 2.31 kcal/mol
ΔS° [3, 4]: 325.31 ± 31.80 J mol^−1 K^−1
SMILES: Oc1cc(O)cc(/C=C/c2ccc(O)c(O)c2)c1 [piceatannol, Piceatannol]
